Laboratory results taken from ChEMBL document CHEMBL2331168, “Anticonvulsant evaluation of aminoalkanol derivatives of 2- and 4-methylxanthone” (Bioorg Med Chem, 2013).
Active and inactive are the calls of the source.

Assays:
[1] = test system: Mus musculus; experiment: Neurotoxicity in albino mouse assessed as minimal motor impairment at 30 mg/kg, ip after 4 hrs by rotorod test; assay type: toxicity, organism-based; design: dose 30 mg/kg, route intraperitoneal; conditions: in vivo
Procedure, shortened: (§1)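 Male albino mice (Carworth Farms No. 1) were dosed ip with suspensions in 0.5% methylcellulose and put on a 1 in. knurled rod rotating at 6 rpm at set times after dosing. Neurotoxicity meant failure to stay on the rod for at least 1 min in each of three trials. Scored as impaired/tested.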

[2] = test system: Rattus norvegicus; experiment: Anticonvulsant activity in Sprague-Dawley rat assessed as protection against maximal electroshock-induced seizures at 30 mg/kg, po after 0.5 hrs; assay type: functional, organism-based; design: dose 30 mg/kg
Procedure, shortened: (§2)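 Male Sprague-Dawley rats dosed orally at 30 mg/kg and tested at 0.25, 0.5, 1, 2 and 4 h. Seizures were induced by 60 Hz alternating current at 150 mA for 0.2 s through corneal electrodes, after a drop of 0.9% NaCl in each eye. Protection meant abolition of hindlimb tonic extension. Reported as protected/tested, usually 4 rats per time point.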

[3] = test system: Mus musculus; experiment: Anticonvulsant activity in albino mouse assessed as protection against maximal electroshock-induced seizures at 300 mg/kg, ip after 0.5 hrs; assay type: functional, organism-based; design: dose 300 mg/kg
Procedure, shortened: (§3)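 Male albino mice (Carworth Farms No. 1) were given the compound ip as a suspension in 0.5% methylcellulose at 3–300 mg/kg. MES testing was at 0.5 and 4 h, sometimes also at 0.25 and 1 h. Current was 60 Hz, 50 mA, 0.2 s via corneal electrodes, with saline eye drops. Protection meant no hindlimb tonic extension, scored as protected/tested.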

[4] = test system: Mus musculus; experiment: Anticonvulsant activity in albino mouse assessed as protection against subcutaneous pentetrazole-induced seizures at 300 mg/kg, ip after 0.5 hrs; assay type: functional, organism-based; design: dose 300 mg/kg
Procedure, shortened: (§4)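 Male albino mice (Carworth Farms No. 1) received compound ip in 0.5% methylcellulose, then pentetrazole 85 mg/kg sc in 0.9% NaCl at 0.5 or 4 h. Mice were watched for at least 30 min. Protection meant no threshold seizure, defined as a single clonic spasm lasting at least 5 s. Scored as protected/tested.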

[5] = test system: Mus musculus; experiment: Anticonvulsant activity in albino mouse assessed as protection against subcutaneous pentetrazole-induced seizures at 30 mg/kg, ip after 0.5 hrs; assay type: functional, organism-based; design: dose 30 mg/kg; procedure, shortened: as §4
[6] = test system: Mus musculus; experiment: Anticonvulsant activity in albino mouse assessed as protection against subcutaneous pentetrazole-induced seizures at 100 mg/kg, ip after 4 hrs; assay type: functional, organism-based; design: dose 100 mg/kg; procedure, shortened: as §4
[7] = test system: Rattus norvegicus; experiment: Neurotoxicity in Sprague-Dawley rat assessed as minimal motor impairment at 30 mg/kg, po after 2 hrs by rotorod test; conditions: in vivo
[8] = test system: Rattus norvegicus; experiment: Neurotoxicity in Sprague-Dawley rat assessed as minimal motor impairment at 30 mg/kg, po after 0.5 hrs by rotorod test; conditions: in vivo
[9] = test system: Mus musculus; experiment: Anticonvulsant activity in albino mouse assessed as protection against subcutaneous pentetrazole-induced seizures at 100 mg/kg, ip after 0.5 hrs; assay type: functional, organism-based; design: dose 100 mg/kg; procedure, shortened: as §4
[10] = test system: Mus musculus; experiment: Neurotoxicity in albino mouse assessed as minimal motor impairment at 300 mg/kg, ip after 4 hrs by rotorod test; assay type: toxicity, organism-based; design: dose 300 mg/kg, route intraperitoneal; conditions: in vivo; procedure, shortened: as §1
[11] = test system: Mus musculus; experiment: Anticonvulsant activity in albino mouse assessed as protection against maximal electroshock-induced seizures at 30 mg/kg, ip after 0.5 hrs; assay type: functional, organism-based; design: dose 30 mg/kg; procedure, shortened: as §3
[12] = test system: Rattus norvegicus; experiment: Neurotoxicity in Sprague-Dawley rat assessed as minimal motor impairment at 30 mg/kg, po after 4 hrs by rotorod test; conditions: in vivo
[13] = test system: Mus musculus; experiment: Anticonvulsant activity in albino mouse assessed as protection against maximal electroshock-induced seizures at 30 mg/kg, ip after 4 hrs; assay type: functional, organism-based; design: dose 30 mg/kg; procedure, shortened: as §3
[14] = test system: Mus musculus; experiment: Anticonvulsant activity in albino mouse assessed as protection against maximal electroshock-induced seizures at 300 mg/kg, ip after 4 hrs; assay type: functional, organism-based; design: dose 300 mg/kg; procedure, shortened: as §3
[15] = test system: Mus musculus; experiment: Anticonvulsant activity in albino mouse assessed as protection against subcutaneous pentetrazole-induced seizures at 300 mg/kg, ip after 4 hrs; assay type: functional, organism-based; design: dose 300 mg/kg; procedure, shortened: as §4
[16] = test system: Rattus norvegicus; experiment: Anticonvulsant activity in Sprague-Dawley rat assessed as protection against maximal electroshock-induced seizures at 30 mg/kg, po after 2 hrs; assay type: functional, organism-based; design: dose 30 mg/kg; procedure, shortened: as §2
[17] = test system: Rattus norvegicus; experiment: Anticonvulsant activity in Sprague-Dawley rat assessed as protection against maximal electroshock-induced seizures at 30 mg/kg, po after 0.25 hrs; assay type: functional, organism-based; design: dose 30 mg/kg; procedure, shortened: as §2
[18] = test system: Rattus norvegicus; experiment: Anticonvulsant activity in Sprague-Dawley rat assessed as protection against maximal electroshock-induced seizures at 30 mg/kg, po after 1 hr; assay type: functional, organism-based; design: dose 30 mg/kg; procedure, shortened: as §2
[19] = test system: Mus musculus; experiment: Neurotoxicity in albino mouse assessed as minimal motor impairment at 100 mg/kg, ip after 4 hrs by rotorod test; assay type: toxicity, organism-based; design: dose 100 mg/kg, route intraperitoneal; conditions: in vivo; procedure, shortened: as §1
[20] = test system: Rattus norvegicus; experiment: Neurotoxicity in Sprague-Dawley rat assessed as minimal motor impairment at 30 mg/kg, po after 1 hr by rotorod test; conditions: in vivo
[21] = test system: Rattus norvegicus; experiment: Anticonvulsant activity in Sprague-Dawley rat assessed as protection against maximal electroshock-induced seizures at 30 mg/kg, po after 4 hrs; assay type: functional, organism-based; design: dose 30 mg/kg; procedure, shortened: as §2
[22] = test system: Rattus norvegicus; experiment: Neurotoxicity in Sprague-Dawley rat assessed as minimal motor impairment at 30 mg/kg, po after 0.25 hrs by rotorod test; conditions: in vivo
[23] = test system: Mus musculus; experiment: Anticonvulsant activity in albino mouse assessed as protection against subcutaneous pentetrazole-induced seizures at 30 mg/kg, ip after 4 hrs; assay type: functional, organism-based; design: dose 30 mg/kg; procedure, shortened: as §4
[24] = Neurotoxicity in ip dosed albino mouse assessed as minimal motor impairment after 1 hr by rotorod test; assay type: toxicity, organism-based; conditions: in vivo
Procedure, shortened: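 TD50, with 95% confidence intervals, was the ip dose causing neurotoxicity in 50% of male albino mice. Deficit was judged on the rotorod: a 1 in. knurled rod at 6 rpm, where failure to hold on for 1 min in each of three trials counted as deficit. Read at the stated time after dosing.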

[25] = test system: Mus musculus; experiment: Protective index, ratio TD50 for albino mouse to ED50 for albino mouse by subcutaneous pentetrazole-induced seizure test after 1 hr; assay type: functional
[26] = test system: Mus musculus; experiment: Anticonvulsant activity in albino mouse assessed as protection against maximal electroshock-induced seizures at 100 mg/kg, ip after 0.5 hrs; assay type: functional, organism-based; design: dose 100 mg/kg; procedure, shortened: as §3
[27] = test system: Mus musculus; experiment: Anticonvulsant activity in ip dosed albino mouse assessed as protection against subcutaneous pentetrazole-induced seizures after 1 hr; assay type: functional
[28] = test system: Mus musculus; experiment: Anticonvulsant activity in ip dosed albino mouse assessed as protection against maximal electroshock-induced seizures after 1 hr; assay type: functional
Procedure, shortened: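 ED50, with 95% confidence intervals, was the ip dose protecting 50% of mice in the MES test. It was measured at the stated post-dose time in male albino mice given suspensions in 0.5% methylcellulose. MES used 60 Hz, 50 mA, 0.2 s corneal stimulation, and the endpoint was abolition of hindlimb tonic extension.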

[29] = species on record: Mus musculus; experiment: Protective index, ratio TD50 for albino mouse to ED50 for albino mouse by maximal electroshock-induced seizure test after 1 hr; assay type: functional
Procedure, shortened: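 Protective index was calculated as mouse ip TD50 (rotorod) divided by mouse ip MES ED50, both obtained by quantitative dose-response testing at the stated post-dose time.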

[30] = test system: Mus musculus; experiment: Neurotoxicity in albino mouse assessed as minimal motor impairment at 30 mg/kg, ip after 0.5 hrs by rotorod test; assay type: toxicity, organism-based; design: dose 30 mg/kg, route intraperitoneal; conditions: in vivo; procedure, shortened: as §1
[31] = test system: Mus musculus; experiment: Anticonvulsant activity in albino mouse assessed as protection against maximal electroshock-induced seizures at 100 mg/kg, ip after 4 hrs; assay type: functional, organism-based; design: dose 100 mg/kg; procedure, shortened: as §3
[32] = test system: Mus musculus; experiment: Neurotoxicity in albino mouse assessed as minimal motor impairment at 100 mg/kg, ip after 0.25 hrs by rotorod test; assay type: toxicity, organism-based; design: dose 100 mg/kg, route intraperitoneal; conditions: in vivo; procedure, shortened: as §1
[33] = test system: Mus musculus; experiment: Anticonvulsant activity in albino mouse assessed as protection against maximal electroshock-induced seizures at 100 mg/kg, ip after 1 hr; assay type: functional, organism-based; design: dose 100 mg/kg; procedure, shortened: as §3

Structure (SMILES)	Activity [1]	Activity [2]	Activity [3]	Activity [4]	Activity [5]	Activity [6]	Activity [7]	Activity [8]	Activity [9]	Activity [10]	Activity [11]	Activity [12]	Activity [13]	Activity [14]	Activity [15]	Activity [16]	Activity [17]	Activity [19]	Activity [20]	Activity [23]	also measured
CN(Cc1ccc2oc3ccc(Cl)cc3c(=O)c2c1)C(C)(C)CO	Non-toxic	inactive	Active	inactive	inactive	inactive	Non-toxic	Non-toxic	inactive	Non-toxic	inactive	Non-toxic	inactive	Active	inactive	inactive	inactive	Non-toxic	Non-toxic	inactive	Activity [18]: inactive; Activity [21]: inactive; Activity [22]: Non-toxic
CC[C@H](CO)NCc1ccc2oc3cc(OC)ccc3c(=O)c2c1	Non-toxic	inactive	Active	inactive	inactive	inactive	Non-toxic	Non-toxic	inactive	Non-toxic	inactive	Non-toxic	inactive	Active	inactive	inactive	inactive	Non-toxic	Non-toxic	inactive	TD50 at 1 h [24]: 269 mg/kg; Ratio TD50/ED50 [25]: <1.54; Activity [26]: Active; ED50 [27]: > 175 mg/kg; ED50 [28]: 107 mg/kg; Activity [22]: Non-toxic; Ratio TD50/ED50 [29]: 2.51; Activity [30]: Non-toxic
CC(C)(CO)NCc1ccc2oc3ccc(Cl)cc3c(=O)c2c1	–	–	Active	inactive	inactive	inactive	–	–	inactive	Non-toxic	inactive	–	inactive	Active	inactive	–	–	Non-toxic	–	inactive	Activity [31]: inactive; Activity [32]: Non-toxic; Activity [33]: inactive; Activity [26]: inactive; Activity [30]: Non-toxic
